Assay results reported in ChEMBL document CHEMBL1132342, “Novel hypotensive agents from Verbesina caracasana. 6. Synthesis and pharmacology of caracasandiamide” (1999).
Where “and” joins values, the source holds several entries; their conditions need not be identical. Identical values can stand only once.

Key:
Rattus norvegicus [1] = test: Change in mean aortic flow after iv administration of 200 ug/Kgin anesthetized rats; format: functional
How it was run: (§1)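 Male Wistar rats (299 ± 3 g) were anesthetized with ethylurethane ip, tracheally cannulated and breathing spontaneously, at 37 °C, and stabilized for 60 min. Doses of 50-3200 µg/kg (ratio 2.0) in saline were injected by femoral vein, 50 µL each. Recordings: femoral arterial BP, electromagnetic abdominal-aortic flow, SV from integrated pulsatile flow, polygraphic RF. Peak changes, mean ± SE, n = 12 (n = 7 at 3200).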

Rattus norvegicus [2] = test: Change in systolic blood pressure after iv administration of 1600 ug/Kg in anesthetized rats; format: functional, Artery; how it was run: as §1
Rattus norvegicus [3] = test: Maximum rate of rise of the left ventricular isovolumetric pressure was measured after iv administration of 50 ug/Kg in anesthetized rats; format: functional, Heart left ventricle
How it was run: (§2)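 Urethane-anesthetized (10% w/v, […] ip in saline) adult male Wistar rats, trachea cannulated, breathing spontaneously, 37 °C. Femoral artery catheter for blood pressure, femoral vein for dosing. Sequential iv doses 50–3200 µg/kg (ratio 2.0) in saline, each given after parameters returned to baseline. Peak changes recorded; means ± SE, n = 12 (n = 7 at 3200 µg/kg).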

Rattus norvegicus [4] = test: Change in heart rate after iv administration of 800 ug/kg compound (treatment with reserpine(5 mg/kg/day for 2 days, ip))in anesthetized rats; format: functional
How it was run: (§3)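 Urethane-anesthetized male Wistar rats, 6 per group, received iv doses of 200-1600 µg/kg (ratio 2.0) given alone or under a pretreatment. Pretreatments were continuous iv papaverine infusion (1 mg/kg/min), reserpine 5 mg/kg/day ip for 2 days, or hexamethonium 5 mg/kg iv. Peak changes in femoral arterial BP and HR were recorded; values are mean ± SE.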

Rattus norvegicus [5] = test: Change in heart rate after iv administration of 400 ug/Kg in the presence of acetylcholine (agonist) in anesthetized rats; format: functional
How it was run: (§4)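 Urethane-anesthetized male Wistar rats (16 rats, two equal groups) received 400 or 1600 µg/kg compound iv. Cardiovascular responses to iv agonist boluses (noradrenaline 1 µg/kg, acetylcholine 2.50 µg/kg, adrenaline, isoprenaline) were measured before and after compound dosing. Peak responses are given as mean ± SE; p < 0.05 versus control mean.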

Rattus norvegicus [6] = test: Change in systolic blood pressure after iv administration of 4.12 uM/kg in anesthetized rats; format: functional, Artery
How it was run: (§5)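 Doses were 4.12 µM/kg (two agents), guanethidine 25, clonidine 0.108, hexamethonium 12, reserpine 8, papaverine 5 and histamine […]. Peak changes in systolic BP or HR were recorded.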

Rattus norvegicus [7] = test: Change in systolic blood pressure after iv administration of 4.12 uM/Kg in anesthetized rats; format: functional, Artery; how it was run: as §5
Rattus norvegicus [8] = test: Change in stroke volume after iv administration of 3200 ug/Kg in anesthetized rats; format: functional; how it was run: as §1
Rattus norvegicus [9] = test: Change in heart rate after iv administration of 400 ug/Kg in the presence of isoprenaline (agonist) in anesthetized rats; format: functional; how it was run: as §4
Rattus norvegicus [10] = test: Change in stroke volume after iv administration of 200 ug/Kg in anesthetized rats; format: functional; how it was run: as §1
Rattus norvegicus [11] = test: Change in respiratory frequency after iv administration of 200 ug/Kg in anesthetized rats; format: functional; how it was run: as §1
Rattus norvegicus [12] = test: Change in heart rate after iv administration of 800 ug/kg compound (treatment with papaverine(1 mg/kg/min, iv))in anesthetized rats; format: functional; how it was run: as §3
Rattus norvegicus [13] = test: Change in heart rate after iv administration of 1600 ug/Kg in anesthetized rats; format: functional
How it was run: (§6)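 Adult male Wistar rats under ip ethylurethane (10% w/v in saline, 1 mL/kg) with tracheal cannula and spontaneous breathing, kept at 37 °C. Arterial BP was recorded by femoral artery catheter; compound in saline (50 µL) was given via femoral vein at 50–3200 µg/kg, ratio 2.0. Peak change is given as mean ± SE, n = 12 (n = 7 at 3200 µg/kg).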

Rattus norvegicus [14] = test: Change in systolic blood pressure after iv administration of 800 ug/Kg in anesthetized rats; format: functional, Artery; how it was run: as §2
Rattus norvegicus [15] = test: Change in systolic blood pressure after iv administration of 400 ug/Kg in the presence of isoprenaline (agonist) in anesthetized rats; format: functional, Artery
How it was run: (§7)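 Anesthetized male Wistar rats, two groups of 8, received 400 or 1600 µg/kg iv. Before and after this dose, iv agonist challenges were given: noradrenaline 1 µg/kg, adrenaline, acetylcholine 2.50 µg/kg, or isoprenaline. Systolic/diastolic BP, heart rate and dP/dt responses were recorded before (control) and after dosing; significance was set at p < 0.05 versus control.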

Rattus norvegicus [16] = test: Change in heart rate after iv administration of 400 ug/Kg in the presence of noradrenaline (agonist) in anesthetized rats; format: functional
Rattus norvegicus [17] = test: Maximum rate of rise of the left ventricular isovolumetric pressure after iv administration of 800 ug/Kg compound (treatment with hexamethonium (5 mg/Kg, iv)in anesthetized rats; format: functional, Heart left ventricle
How it was run: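 Anesthetized rats, n = 6 per group, received iv doses of 200–1600 µg/kg (ratio 2.0) either alone (control) or under pretreatment: continuous iv papaverine infusion 1 mg/kg/min, reserpine 5 mg/kg/day ip for 2 days, or hexamethonium 5 mg/kg iv. Peak changes in BP, heart rate and dP/dt recorded; means ± SE, p < 0.05 versus control.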

Rattus norvegicus [18] = test: Change in diastolic blood pressure after iv administration of 800 ug/Kg in anesthetized rats; format: functional, Artery; how it was run: as §6
Rattus norvegicus [19] = test: Change in mean aortic flow after iv administration of 3200 ug/Kg in anesthetized rats; format: functional; how it was run: as §1
Rattus norvegicus [20] = test: Change in diastolic blood pressure after iv administration of 1600 ug/Kg in the presence of adrenaline (agonist) in anesthetized rats; format: functional, Artery; how it was run: as §4
Rattus norvegicus [21] = test: Maximum rate of rise of the left ventricular isovolumetric pressure was measured after iv administration of 400 ug/Kg in the presence of isoprenaline (agonist) in anesthetized rats; format: functional, Heart left ventricle; how it was run: as §7
Rattus norvegicus [22] = test: Maximum rate of rise of the left ventricular isovolumetric pressure was measured after iv administration of 100 ug/Kg in anesthetized rats; format: functional, Heart left ventricle; how it was run: as §2
Rattus norvegicus [23] = test: Change in systolic blood pressure after iv administration of 1600 ug/Kg compound (treatment with reserpine(5 mg/kg/day for 2 days, ip)in anesthetized rats; format: functional, Artery; how it was run: as §3
Rattus norvegicus [24] = test: Change in heart rate after iv administration of 1600 ug/kg compound (treatment with papaverine(1 mg/kg/min, iv))in anesthetized rats; format: functional
How it was run: (§8)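 In anesthetized male Wistar rats, responses to iv compound (200–1600 µg/kg, ratio 2.0) were measured alone and under three pretreatments: continuous iv papaverine infusion (1 mg/kg/min), ip reserpine (5 mg/kg/day for 2 days), or iv hexamethonium (5 mg/kg). Peak changes are given as mean ± SE, n = 6 per group; p < 0.05 versus control.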

Rattus norvegicus [25] = test: Change in diastolic blood pressure after iv administration of 800 ug/Kg compound (treatment with hexamethonium (5 mg/Kg, iv)in anesthetized rats; format: functional, Artery; how it was run: as §8

With COc1ccc(C2C(c3ccc(OC)c(OC)c3)[C@H](C(=O)NCCCC/N=C(\N)NCC=C(C)C)[C@@H]2C(=O)NCCCC/N=C(\N)NCC=C(C)C)cc1OC (some centres undefined) [CARACASANDIAMIDE] the Mean aortic flow (Rattus norvegicus [1]) was -14 mL/min, the BP (Rattus norvegicus [2]) was -41 mmHg and the “Change in BP” value (Rattus norvegicus [2]) was -39%. The “Change in dP/dt” value (Rattus norvegicus [3]) was 17%, the dP/dt (Rattus norvegicus [3]) was 1070 mmHg s-1 and the Heart rate (Rattus norvegicus [4]) was -9 beats min-1. The Heart rate (Rattus norvegicus [5]) was -30 beats min-1, the BP (Rattus norvegicus [6]) was -43 mmHg and the BP (Rattus norvegicus [7]) was -43 mmHg. For the same molecule, the “Change in stroke volume” value (Rattus norvegicus [8]) was -58%, the Stroke volume (Rattus norvegicus [8]) was -117 µL and the Heart rate (Rattus norvegicus [9]) was 69 beats min-1. For the same molecule, the “Change in stroke volume” value (Rattus norvegicus [10]) was 11%, the Stroke volume (Rattus norvegicus [10]) was 23 µL and the “Change in respiratory frequency” value (Rattus norvegicus [11]) was 9 beats min-1 and 9%. The Heart rate (Rattus norvegicus [12]) was -17 beats min-1, the “Change in heart rate” value (Rattus norvegicus [13]) was -8% and the Heart rate (Rattus norvegicus [13]) was -30 beats min-1. For the same molecule, the BP (Rattus norvegicus [14]) was -30 mmHg, the “Change in BP” value (Rattus norvegicus [14]) was -29% and the BP (Rattus norvegicus [15]) was -36 mmHg. The Heart rate (Rattus norvegicus [16]) was 23 beats min-1, the dP/dt (Rattus norvegicus [17]) was 4965 mmHg s-1 and the BP (Rattus norvegicus [18]) was -31 mmHg. The “Change in BP” value (Rattus norvegicus [18]) was -40%, the “Change in mean aortic flow” value (Rattus norvegicus [19]) was -56% and the Mean aortic flow (Rattus norvegicus [19]) was -41 mL/min. The BP (Rattus norvegicus [20]) was 3 mmHg, the dP/dt (Rattus norvegicus [21]) was 13696 mmHg s-1 and the “Change in dP/dt” value (Rattus norvegicus [22]) was 18%. It also gave a dP/dt (Rattus norvegicus [22]) of 1129 mmHg s-1, a BP (Rattus norvegicus [23]) of -16 mmHg and a Heart rate (Rattus norvegicus [24]) of -31 beats min-1. It also gave a BP (Rattus norvegicus [25]) of -53 mmHg.
